High-throughput results from PubChem BioAssay.
DDE Tn7 FP inh: inhibitors of Tn7 peptide binding to human fibrin DD(E); inhibition, % at 8.3 µM; FP displacement of FITC-Tn7 peptide from fibrin DD(E); 0% = median of compound wells per plate; 370,000 compounds, 0.13% hits;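 active = inhibition above the mean of compounds falling within the control limits plus 3 SD of them, cut at about 14% in these data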;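 note: 0% = plate median of compound wells and 100% = 10 µM Aha-Tn7 peptide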
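Assay system: Human fibrin DD(E) protein | Medium: Tris buffer with calcium and detergent, pH 7.8 | Reagent: 0.1 µM fluorescent Tn7 | Compound dosing: Single point at 8.3 µM | Times: 10 min preincubation, 3 h with tracer, room temperature | Detection: Fluorescence polarization of the labelled Tn7 tracer | Controls: Aha-Tn7 high control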
ABCB1 inh: inhibitors of human ABCB1 transporter, ABCG2 counter-screen; AID 1326; inhibition, % at 6.6 µM; CCRF-Adr cells, JC-1 efflux, flow cytometry; 190,000 compounds, 0.067% hits; in the data active = inhibition above about 40%;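 note: 0% = vehicle and 100% = reference inhibitor; higher value means more JC-1 retained so stronger ABCB1 efflux block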
ABCG2 block: inhibitors of human ABCG2 transporter, ABCB1 counter-screen; Q9UNQ0; inhibition, % at 6.6 µM; AID 1325; IgMXP3 cells, JC-1 efflux, flow cytometry; 190,000 compounds, 0.1% hits;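 active = inhibition above 80%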;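 note: 0% = DMSO and 100% = nicardipine control wells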
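Incubation: cells with compound and JC-1, 10 min at 25 °C, rotating, no wash / Test system: IgMXP3 (ABCG2) plus far-red-tagged CCRF-Adr (ABCB1) cells / Compound dosing: one concentration, 6.6 µM final / Also added: JC-1 fluorescent substrate / Evaluation: efflux inhibition in percent versus controls / Detection: flow cytometry, 530 nm JC-1 signal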
GRK2 aptamer HTS: blocks RNA aptamer binding to human GRK2; bead flow cytometry, FAM-aptamer displacement from GRK2; inhibition of aptamer binding, % at 10 µM; 330,000 compounds, 0.59% hits; AID 488847;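 active = inhibition of aptamer binding above 40%, roughly 3 SD of noise, on plates passing a quality check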;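 note: median bead fluorescence of bound FAM aptamer so fluorescent compounds give negative values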
DDE Tn6 FP inh: disrupts Tn6 cyclic peptide binding to fibrin D-Dimer-E complex. P02675. inhibition, % at 8.3 µM. 370,000 compounds, 0.21% hits. Fibrin DD(E) TRITC-Tn6 fluorescence polarization displacement. AID 720509;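 active = inhibition above a per-campaign cutoff: mean of compounds within control limits plus 3 SD, cut at about 15% in these data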;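 note: 0% = median of all compound wells on the plate and 100% = blocking peptide control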
Insulin prom up: MIN6 insulin promoter up-regulation; MIN6 insulin promoter-GFP reporter, high-content imaging; active compounds read high; z-score at 5 µM; 190,000 compounds, 0.3% hits;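 active = z-score above 3 at 5 µM with at least 500 cells counted in the well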
* hit, by the source's call; u = inconclusive; x = no result given. Only some compounds are listed: those with a hit (about 0.99% of all), similar ones and a draw of the others.

SMILES	DDE Tn7 FP inh	ABCB1 inh	ABCG2 block	GRK2 aptamer HTS	DDE Tn6 FP inh	Insulin prom up
Cc1cccc(S(=O)(=O)Nc2nc3ccccc3nc2OC(C)C)c1	-1	x	x	58*	4	x
CCOc1cc(NC(=O)c2cnccn2)c(OCC)cc1NC(=O)c1cccc(F)c1	x	-1	-5	68*	x	0.08
C/C(Cc1ccccc1)=N\NC(=O)CNC(=O)c1ccccc1	-1	1	1	1	-5	0.75
COc1ccc(NC2=Nc3ccccc3N3C2=Nc2c(c(C)nn2-c2ccc(C)cc2)C3c2cccnc2)cc1 (centres undefined)	-4	1	2	7	-2	3.1*
O=C(CSc1nnc(CNC(=O)c2ccco2)o1)Nc1ccc(Cl)cc1	4	x	x	4	0	x
CCN1C(=O)c2cccc3c(N)ccc(c23)C1=O	32*	x	x	2	7	x
Cc1ccn2c(NC3CCCCC3)c(C)nc2c1	3	1	1	0	-2	3.9*
Cn1c(=O)c(C(=O)NNC(=O)c2ccc(Br)cc2)c(O)c2ccccc21	7	x	x	47*	-1	x
O=C(N/N=C/c1c(O)n(-c2ccccc2Cl)c(=O)c2ccccc12)C1COc2ccccc2O1 (centres undefined)	x	0	-1	0	x	0.41
O=C(Nc1ccc(OC(=O)c2ccco2)cc1)c1ccco1	3	1	18	2	-1	0.14
CCCCCCCCN1C(=O)[C@@H](CC(=O)NCc2ccccc2)C[C@@]2(C(=O)OC)C1=C[C@H](COCc1ccccc1)O[C@@H]2C	-3	x	x	x	5	x
N#Cc1ccc(CSc2nnc(NC(=O)c3ccc4ncsc4c3)s2)cc1	-4	-1	0	5	-7	4.4*
CC(C)NC(=O)CCS(=O)(=O)c1ccc(Br)s1	1	0	26	2	-1	1.9
CCN(CC)c1ccc(/C=N/NC(=O)c2cccc(S(=O)(=O)Nc3ccccc3OC)c2)cc1	-1	0	4	2	4	-0.29
COc1ccc(NC(=O)c2[nH]c(C)c(C(C)=O)c2C)cc1Cl	-4	0	1	0	-2	3.8*
COc1cccc(CNC(=O)[C@H]2CCCN2C(=O)[C@H]2CCCN2C(=O)c2cccc(F)c2)c1	13	x	x	x	2	x
O=C1C=C(Nc2ccc(O)cc2)CC(c2ccco2)C1 (centres undefined)	-3	14	0	3	-6	6.8*
CCN(CC)c1ccc(/C=C(\C#N)c2nc(-c3cccs3)c(NC(C)=O)s2)cc1	x	23	28	x	x	17*
C=CCN(Cc1ccc(OC)cc1OC)C(C#Cc1ccccc1)c1ccccc1 (centres undefined)	10	x	x	x	0	x
O=C(Nc1ccc(Cl)c(Cl)c1)Oc1ccc(NC(=O)c2ccco2)cc1	19*	0	0	0	-1	x
CC(C)(CNS(=O)(=O)c1ccc(Cl)cc1)N1CCCCC1	-7	0	-7	0	5	3.6*
C[C@H]1COc2cccc(N3CCCC3)c2S(=O)(=O)N1C	-5	x	x	x	1	x
Cn1c(CCCOc2ccc(Cl)cc2Cl)nnc1SCC(=O)Nc1ccc(F)c(Cl)c1	1	0	0	0	-1	0.03
CC(C)(C)c1cc(C(=O)N/N=C/c2ccccc2O)n(-c2ccccc2)n1	-7	1	12	99*	-5	-0.71
COc1ccc(-c2csc(/C(C#N)=C\c3ccc(OC)c([N+](=O)[O-])c3)n2)cc1	-6	-1	-14	90*	2	-0.03
SMILES	DDE Tn7 FP inh	ABCB1 inh	ABCG2 block	GRK2 aptamer HTS	DDE Tn6 FP inh	Insulin prom up
Cc1ccccc1NC(=O)Cn1nnc(-c2ccncc2)n1	3	x	x	x	0	x
O=C(Nc1ccc2nn(-c3ccccc3)nc2c1)c1ccc2c(c1)OCCO2	-4	0	1	0	-4	0.04
CSc1cc(-c2ccccc2)n(C)c(=O)c1C#N	3	0	5	0	-3	-0.37
COC(=O)C1=C(N)n2c(s/c(=C\c3cccnc3)c2=O)=C(C(=O)OC)C1c1cccnc1 (centres undefined)	x	3	3	x	x	3.2*
CCC(C(=O)NC1CCCC1)N(C(=O)Cn1nnc(-c2ccc(C)o2)n1)c1ccccc1OC (centres undefined)	2	x	x	0	1	x
CC(=O)Nc1ccc(N=Cc2c(O)c(C(=O)Nc3ccccc3)cc3ccccc23)cc1	-3	70*	103*	0	-3	x
COc1ccc(C2C(C(=O)c3ccccc3)=C(C)Nc3nc4ccccc4n32)c(OC)c1 (centres undefined)	0	1	1	0	0	3.8*
O=C1CSc2ccc(C(=O)N3CCCC(C(=O)N4CCN(c5ccc(F)cc5)CC4)C3)cc2N1 (centres undefined)	4	x	x	x	-3	x
COC(=O)C[C@@H]1CC[C@H]2[C@H](COc3ccc(NC(=O)c4cccc(C(F)(F)F)c4)cc3C(=O)N2C)O1	12	x	x	x	10	x
COc1ccccc1N1CCN(C/C(O)=C(\C#N)c2nc(-c3ccccc3)cs2)CC1	3	0	1	5	1	3.2*
CCCCCCc1cc2cc(-c3nnc(-c4ccccc4OC)o3)c(=O)oc2cc1O	-13	21	38	3	-2	8.9*
Oc1ccc(N=C/C=C/c2ccc(Br)cc2)cc1-c1nc2ccccc2s1	x	-1	-3	41*	x	-0.55
CC(C)[C@H](NC(=O)c1ccccc1Cl)C(=O)OCC(=O)NCc1ccc2c(c1)OCO2	-2	x	x	42*	12	x
CCc1ccccc1NS(=O)(=O)c1ccc2[nH]cc(C(=O)NC3CCCC3)c(=O)c2c1	1	-1	-1	6	-14	-0.37
COc1ccc(S(=O)(=O)N2CCOC2CNC(=O)C(=O)NCc2ccc3c(c2)OCO3)cc1OC (centres undefined)	0	x	x	0	4	x
O=C(Nc1ccccc1)Nc1cc([N+](=O)[O-])ccc1F	0	1	11	0	-5	0.63
C=CCN(C(=O)[C@@H](C1CC1)[C@@H](O)c1ccc2ccccc2c1)c1ccccc1	-4	x	x	x	-3	x
Oc1ccc(Cl)cc1C1=Nc2ccccc2N=C(c2ccco2)C1	1	1	2	0	-4	4.3*
CCN(CC)c1ccc(/C=N/NC(=O)c2cccc(S(=O)(=O)Nc3ccccc3OC)c2)c(O)c1	0	-2	-22	70*	-3	u
Clc1ccc(C2=CC(c3ccco3)n3ncnc3N2)cc1 (centres undefined)	16*	0	4	4	-3	-0.93
